Results taken from ChEMBL document CHEMBL1914339, “Design, synthesis and biological evaluation of pyridine acyl sulfonamide derivatives as novel COX-2 inhibitors” (Bioorg Med Chem, 2011).
Calls of active or inactive are those of the source. The calls are words filed in the database; no cut-off is given here.

Tests used:
HepG2 = test: Antiproliferative activity against human HepG2 cells after 48 hrs by MTT colorimetric assay; assay type: functional, cell-based; settings: HepG2, 48 h
Outline: (§1)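 Cells seeded at 2 × 10⁴ cells/ml and grown 24 h, then exposed in exponential growth to final compound concentrations of 0.1 to 100 for 48 h. Survival read by MTT (0.5 mg/mL in DMEM, 4 h) with absorbance at 570 nm. Three replicate wells per concentration; each assay run at least three times.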

MCF7 = test: Antiproliferative activity against human MCF7 cells after 48 hrs by MTT colorimetric assay; assay type: functional, cell-based; settings: MCF7, 48 h; outline: as §1
RAW264.7 [1] = test: Antiinflammatory activity in mouse RAW264.7 cells assessed as inhibition of LPS-induced PGE2 production; assay type: functional, cell-based
B16-F10 = test: Antiproliferative activity against mouse B16F10 cells after 48 hrs by MTT colorimetric assay; assay type: functional, cell-based; settings: B16-F10, 48 h; outline: as §1
[2] = molecular target: Prostaglandin G/H synthase 1 (Mus musculus) (UniProt P22437)
[3] = molecular target: Prostaglandin G/H synthase 2 (Mus musculus) (UniProt Q05769)
RAW264.7 [4] = test: Inhibition of LPS-induced COX2 expression in mouse RAW264.7 cells at 0.75 to 1.5 uM treated 15 mins before LPS challenge measured after 18 hrs by Western blotting; assay type: functional, cell-based
Outline: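 RAW 264.7 cells (5 × 10⁵) were plated for 24 h, then pretreated with compound for 15 min before LPS stimulation for 18 h. Cells were lysed in lysis buffer and COX-2 protein was detected by Western immunoblot.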

Chain of Prostaglandin G/H synthase 2 (Mus musculus) (Q05769 whole entry, looked up): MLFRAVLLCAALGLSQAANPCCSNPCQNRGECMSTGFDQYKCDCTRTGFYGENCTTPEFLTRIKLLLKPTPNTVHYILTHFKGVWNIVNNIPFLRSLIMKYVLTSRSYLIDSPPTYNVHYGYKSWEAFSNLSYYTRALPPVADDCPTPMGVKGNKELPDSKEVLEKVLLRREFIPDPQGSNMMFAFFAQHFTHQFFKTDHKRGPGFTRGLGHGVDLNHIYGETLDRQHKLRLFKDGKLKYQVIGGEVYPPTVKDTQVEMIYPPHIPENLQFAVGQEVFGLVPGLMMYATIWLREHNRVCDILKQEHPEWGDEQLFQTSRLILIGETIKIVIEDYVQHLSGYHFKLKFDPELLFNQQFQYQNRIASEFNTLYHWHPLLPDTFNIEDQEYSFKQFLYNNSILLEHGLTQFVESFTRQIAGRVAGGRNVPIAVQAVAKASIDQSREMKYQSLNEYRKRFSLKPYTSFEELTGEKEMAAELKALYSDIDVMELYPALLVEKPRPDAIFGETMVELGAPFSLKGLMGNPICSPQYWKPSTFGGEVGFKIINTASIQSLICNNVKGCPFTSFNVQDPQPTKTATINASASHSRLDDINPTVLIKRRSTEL
Chain of Prostaglandin G/H synthase 1 (Mus musculus) (P22437 whole entry, looked up): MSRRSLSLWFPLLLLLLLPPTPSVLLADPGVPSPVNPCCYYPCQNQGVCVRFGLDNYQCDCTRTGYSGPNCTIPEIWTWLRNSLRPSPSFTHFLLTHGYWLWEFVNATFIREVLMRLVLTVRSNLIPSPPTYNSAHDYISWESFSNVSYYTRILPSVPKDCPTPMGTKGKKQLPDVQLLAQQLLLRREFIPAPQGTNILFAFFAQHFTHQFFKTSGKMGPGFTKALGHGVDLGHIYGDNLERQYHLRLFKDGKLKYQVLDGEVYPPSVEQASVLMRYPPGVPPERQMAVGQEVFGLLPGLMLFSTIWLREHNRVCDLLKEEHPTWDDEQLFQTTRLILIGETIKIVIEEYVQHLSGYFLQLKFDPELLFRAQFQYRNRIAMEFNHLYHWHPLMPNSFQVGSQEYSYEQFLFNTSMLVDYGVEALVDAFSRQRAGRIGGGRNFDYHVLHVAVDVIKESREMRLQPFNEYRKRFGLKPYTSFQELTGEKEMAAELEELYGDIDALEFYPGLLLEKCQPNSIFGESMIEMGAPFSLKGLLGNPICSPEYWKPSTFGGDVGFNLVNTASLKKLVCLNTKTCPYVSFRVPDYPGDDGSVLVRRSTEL

Row | SMILES | IC50 (HepG2) | IC50 (MCF7) | IC50 (RAW264.7 [1]) | IC50 (B16-F10) | IC50 [2] | IC50 [3] | inhibition (RAW264.7 [4])
1 | Cc1ccc(-c2cc(C(F)(F)F)nn2-c2ccc(S(N)(=O)=O)cc2)cc1 [CELECOXIB] | 95.5 µM | 40.8 µM | 0.1 µM | 85.6 µM |  |  | 
2 | O=C(NS(=O)(=O)c1ccc(F)cc1)c1cccnc1 | 9 µM | 10.6 µM | 8.6 µM | 13.8 µM | > 50 µM | 11.7 µM | 
3 | O=C(NS(=O)(=O)c1ccccc1)c1cncc(C(=O)NS(=O)(=O)c2ccccc2)c1 | 9.2 µM | 10.6 µM | 2.6 µM | 11.3 µM | 36.9 µM | 7.9 µM | 
4 | Cc1ccc(S(=O)(=O)NC(=O)c2ccncc2)cc1 | 20.2 µM | 14.1 µM | 9.8 µM | 16.2 µM | > 50 µM | 19.4 µM | 
5 | O=C(NS(=O)(=O)c1ccc(Cl)cc1)c1cccnc1 | 8.6 µM | 10.1 µM | 3.2 µM | 11.9 µM | 35.8 µM | 6.6 µM | 
6 | O=C(NS(=O)(=O)c1ccc(F)cc1)c1ccccn1 | 8.5 µM | 11 µM | 3.3 µM | 10.9 µM | 43.8 µM | 6.3 µM | 
7 | O=C(NS(=O)(=O)c1ccc(F)cc1)c1ccncc1 | 12.4 µM | 13.9 µM | 9.2 µM | 13.8 µM | > 50 µM | 12.1 µM | 
8 | O=C(NS(=O)(=O)c1ccccc1)c1cccnc1 | 10.4 µM | 11.5 µM | 9.5 µM | 14.5 µM | > 50 µM | 15.8 µM | 
9 | Cc1ccc(S(=O)(=O)NC(=O)c2cccnc2)cc1 | 12.3 µM | 15.5 µM | 8.8 µM | 18.5 µM | > 50 µM | 18.2 µM | 
10 | O=C(NS(=O)(=O)c1ccccc1)c1ccccn1 | 9.9 µM | 10.6 µM | 4.5 µM | 14.2 µM | > 50 µM | 8.8 µM | 
11 | Cc1ccc(S(=O)(=O)NC(=O)c2cncc(C(=O)NS(=O)(=O)c3ccc(C)cc3)c2)cc1 | 10 µM | 10.8 µM | 2.2 µM | 9.2 µM | > 50 µM | 8.5 µM | 
12 | Cc1ccc(S(=O)(=O)NC(=O)c2ccccn2)cc1 | 12.1 µM | 11.8 µM | 5.9 µM | 16.7 µM | > 50 µM | 8 µM | 

These reach a lower IC50 (HepG2). Values come first.

Row | IC50 (HepG2) | IC50 (MCF7) | IC50 (RAW264.7 [1]) | IC50 (B16-F10) | IC50 [2] | IC50 [3] | SMILES | inhibition (RAW264.7 [4])
13 | 5.3 µM | 9.3 µM | 1.6 µM | 10.7 µM | 35.8 µM | 3.7 µM | O=C(NS(=O)(=O)c1ccccc1)c1cccc(C(=O)NS(=O)(=O)c2ccccc2)n1 | 
14 | 6.2 µM | 7.9 µM | 1.9 µM | 8.8 µM | 40.2 µM | 5.6 µM | O=C(NS(=O)(=O)c1ccc(F)cc1)c1cncc(C(=O)NS(=O)(=O)c2ccc(F)cc2)c1 | 
15 | 5 µM | 6.8 µM | 1.9 µM | 8.5 µM | > 50 µM | 3.6 µM | O=C(NS(=O)(=O)c1ccc(Br)cc1)c1ccccn1 | 
16 | 8.1 µM | 9.8 µM | 2.8 µM | 9.4 µM | 39.7 µM | 6 µM | O=C(NS(=O)(=O)c1ccc(Cl)cc1)c1ccccn1 | 
17 | 3.3 µM | 4.1 µM | 1.2 µM | 7.2 µM | 42.5 µM | 2.8 µM | O=C(NS(=O)(=O)c1ccc(Br)cc1)c1cncc(C(=O)NS(=O)(=O)c2ccc(Br)cc2)c1 | 
18 | 3.7 µM | 4.6 µM | 1.1 µM | 10 µM | 40.3 µM | 2.6 µM | O=C(NS(=O)(=O)c1ccc(F)cc1)c1cccc(C(=O)NS(=O)(=O)c2ccc(F)cc2)n1 | 
19 | 3.8 µM | 4.2 µM | 0.87 µM | 6.2 µM | 41.5 µM | 1.9 µM | O=C(NS(=O)(=O)c1ccc(Cl)cc1)c1cccc(C(=O)NS(=O)(=O)c2ccc(Cl)cc2)n1 | 
20 | 1.2 µM | 1.8 µM | 0.15 µM | 2.8 µM | 35.6 µM | 0.8 µM | O=C(NS(=O)(=O)c1ccc(Br)cc1)c1cccc(C(=O)NS(=O)(=O)c2ccc(Br)cc2)n1 | Active
21 | 4.2 µM | 6.2 µM | 2.1 µM | 12.2 µM | 39.8 µM | 5.6 µM | Cc1ccc(S(=O)(=O)NC(=O)c2cccc(C(=O)NS(=O)(=O)c3ccc(C)cc3)n2)cc1 | 
22 | 7.9 µM | 10.1 µM | 8.9 µM | 12.4 µM | 41.2 µM | 12.6 µM | O=C(NS(=O)(=O)c1ccc(Cl)cc1)c1ccncc1 | 
23 | 6.7 µM | 8.3 µM | 2.8 µM | 9.7 µM | 40.5 µM | 4.9 µM | O=C(NS(=O)(=O)c1ccc(Br)cc1)c1cccnc1 | 
24 | 6.3 µM | 8.7 µM | 5.5 µM | 8.8 µM | 38 µM | 7.8 µM | O=C(NS(=O)(=O)c1ccc(Br)cc1)c1ccncc1 | 
